Data set [1] in a line: Octanol-water partition coefficient, log P of the compound by HPLC analysis. In kind it is physicochemical. In short, it runs like this: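 Log P was estimated by isocratic reversed-phase HPLC on a Gemini C18 column (5 μm, 4.6 × 150 mm). The mobile phase was MeOH/H2O/2% HCOOH in H2O (55:43:2, w/w) at 1.0 mL/min and 37 °C, with samples dissolved in the mobile phase. Capacity factor K = (t1 − t0)/t0, with t0 taken from D2O. […] At least 5 injections were made.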

Data set [2] relates to Botrytis cinerea. The data set is described as follows: Antifungal activity against Botryotinia fuckeliana assessed as growth inhibition after 48 hr by NCCLS M27-A broth microdilution method. The data set is classed as functional, organism-based. In short, it runs like this:
(§1)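 Broth microdilution adapted from the NCCLS M27-A yeast method for conidia-forming filamentous plant pathogens. Growth inhibition was read at 48 h and 72 h for Botrytis cinerea, and at 120 h and 144 h for Phomopsis viticola and P. obscurans. The highest concentration tested was 30 μM. Captan served as the internal standard. Means were compared by ANOVA with Fisher's protected LSD.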
For orientation: Broth dilution looks for growth in wells or tubes with falling amounts of substance.

The test system of data set [3] is Phomopsis obscurans. Put plainly: Antifungal activity against Phomopsis obscurans assessed as growth inhibition after 120 hr by NCCLS M27-A broth microdilution method. The data set is classed as functional, organism-based. The settings on record: Paraphomopsis obscurans. In short, it runs like this: as §1
The test system of data set [4] is Phomopsis obscurans. Put plainly: Antifungal activity against Phomopsis obscurans assessed as growth inhibition after 144 hr by NCCLS M27-A broth microdilution method. Particulars: Paraphomopsis obscurans. In kind it is functional, organism-based. In short, it runs like this: as §1
Data set [5] has as its system Botrytis cinerea. Put plainly: Antifungal activity against Botryotinia fuckeliana assessed as growth inhibition after 72 hr by NCCLS M27-A broth microdilution method. In kind it is functional, organism-based. In outline: as §1
In data set [6] the test system is Phomopsis obscurans. Put plainly: Antifungal activity against Phomopsis obscurans assessed as growth inhibition at 30 uM after 144 hr by NCCLS M27-A broth microdilution method. In kind it is functional, organism-based. The settings on record: Paraphomopsis obscurans. In outline: as §1
For data set [7], the system named is Diaporthe ampelina. The data set is described as follows: Antifungal activity against Diaporthe ampelina assessed as growth inhibition after 144 hr by NCCLS M27-A broth microdilution method. In kind it is functional, organism-based. In short, it runs like this: as §1
Data set [8] has as its system Diaporthe ampelina. Put plainly: Antifungal activity against Diaporthe ampelina assessed as growth inhibition after 120 hr by NCCLS M27-A broth microdilution method. In kind it is functional, organism-based. In short, it runs like this: as §1
The test system of data set [9] is Diaporthe ampelina. Put plainly: Antifungal activity against Diaporthe ampelina assessed as growth inhibition at 30 uM after 144 hr by NCCLS M27-A broth microdilution method. The data set is classed as functional, organism-based. In outline: as §1

Usually logP stands for a log measure of how a compound divides between an organic and an aqueous phase.

SMILES strings stand for the structures. Active and inactive are the calls of the source. The rule behind the calls is not given here.

Regarding `CC(C)/C=C/c1c(O)cc(/C=C/C2=CC(=O)OC2CC(=O)O)cc1O` (centres undefined), the logP in [1] (read-out: logP) was found to be 2.59. Further, the result in the data set with Botrytis cinerea [2], in the data set with Phomopsis obscurans [3], in the data set with Phomopsis obscurans [4] and in the data set on Botrytis cinerea [5] was inactive.
Turning to `COc1cccc(CCc2ccc(O)cc2)c1`, the result in the data set with Phomopsis obscurans [6] was Active. In data set [1], this compound returned a logP of 3.07.
In the case of `O=C1C2CC=CCC2C(=O)N1SC(Cl)(Cl)Cl` (centres undefined), the outcome in the data set with Diaporthe ampelina [7] was Active.
Take `Oc1ccc(/C=C/c2ccccc2)cc1O`: the outcome in the data set with Phomopsis obscurans [6], in the data set with Diaporthe ampelina [8] and with Botrytis cinerea [5] was inactive. Further, in the data set with Botrytis cinerea [2], the outcome was Active.
For `COc1cc(/C=C/c2ccccc2)cc(OC)c1` [3,5-O-DIMETHYLPINOSYLVIN], the result in the data set with Phomopsis obscurans [6] was inactive. The logP in data set [1] (read-out: logP) came to 4.15.
Regarding `Oc1cccc(CCc2ccccc2)c1` [3-PHENETHYLPHENOL], the result with Diaporthe ampelina [9], with Phomopsis obscurans [6] and with Diaporthe ampelina [8] was Active. In data set [1], this compound had a logP of 3.19.
Turning to `Oc1ccc(/C=C/c2cccc(O)c2)cc1` [(E)-3,4'-STILBENDIOL], the result in the data set on Phomopsis obscurans [6] was Active. The logP in data set [1] (read-out: logP) was found to be 2.08.
For the compound `Oc1cccc(/C=C/c2ccccc2)c1` [(E)-3-STILBENOL], the outcome in the data set with Phomopsis obscurans [6] was Active. Moreover, the logP in data set [1] was 3.22.
Regarding `COc1cccc(/C=C/c2ccc(O)cc2)c1` [(E)-5-METHOXY-4'-STILBENOL], the result in the data set with Phomopsis obscurans [6] and in the data set with Diaporthe ampelina [8] was Active. In data set [1], the logP was found to be 3.14.
In data set [1], `CC(C)/C=C/c1c(O)cc(/C=C/c2ccc(O)c(O)c2)cc1O` [ARACHIDIN-1] registered a logP of 2.44. Moreover, the outcome in the data set with Botrytis cinerea [2], with Phomopsis obscurans [3], with Phomopsis obscurans [4] and in the data set on Botrytis cinerea [5] was inactive.
As to `CC(C)=CCc1c(O)cc(/C=C/c2ccc(O)cc2)cc1O` [ARACHIDIN-2], the logP in data set [1] (read-out: logP) was determined as 2.56. Moreover, the result in the data set with Botrytis cinerea [2], in the data set on Phomopsis obscurans [3], in the data set with Phomopsis obscurans [4] and with Botrytis cinerea [5] was inactive.
For `CC(C)/C=C/c1c(O)cc(/C=C/c2ccc(O)cc2)cc1O` [ARACHIDIN-3], in data set [1] (read-out: logP), the logP was 2.83. Moreover, the result in the data set on Botrytis cinerea [2], with Phomopsis obscurans [3], with Phomopsis obscurans [4] and in the data set with Botrytis cinerea [5] was inactive.
For `CC(C)/C=C/c1c(O)cc(/C=C/c2ccccc2)cc1O` [ARAHYPIN-1], the logP in data set [1] worked out at 3.71. In addition, the outcome in the data set on Botrytis cinerea [2] and in the data set on Botrytis cinerea [5] was inactive. Further, the result in the data set with Phomopsis obscurans [3], in the data set on Phomopsis obscurans [4] and in the data set on Diaporthe ampelina [7] was Active.
For `CC(C)(O)C(O)Cc1cc(/C=C/c2cc(O)cc(O)c2)ccc1O` (centres undefined) [ARAHYPIN-2], the logP in data set [1] came to 1.36. Moreover, the outcome in the data set on Botrytis cinerea [2], in the data set on Phomopsis obscurans [4] and in the data set with Botrytis cinerea [5] was inactive. Also, in the data set on Phomopsis obscurans [3], the result was Active.
In data set [1], `CC(C)(O)C(O)Cc1c(O)cc(/C=C/c2ccc(O)cc2)cc1O` (centres undefined) [ARAHYPIN-3] displayed a logP of 1.59. In addition, the outcome in the data set on Botrytis cinerea [2] and in the data set on Botrytis cinerea [5] was inactive.
In turn, `CC(C)(O)C(O)Cc1c(O)cc(/C=C/c2ccccc2)cc1O` (centres undefined) [ARAHYPIN-4] registered a logP in data set [1] of 2.59. The outcome in the data set with Botrytis cinerea [2] and with Botrytis cinerea [5] was inactive.
As to `CC1(C)C=Cc2c(O)cc(/C=C/c3ccc(O)cc3)cc2O1` [ARAHYPIN-5], the logP in data set [1] came to 3.34. In addition, the result in the data set on Botrytis cinerea [2] and in the data set on Botrytis cinerea [5] was inactive. Also, the result with Diaporthe ampelina [7] was Active.
`CC(C)=CCc1c(O)cc(/C=C/c2ccccc2)cc1O` [CHIRICANINE A] returned a logP in [1] of 3.46. The outcome in the data set with Botrytis cinerea [2], in the data set on Phomopsis obscurans [3] and in the data set with Botrytis cinerea [5] was inactive. Besides, the result with Phomopsis obscurans [4] and in the data set with Diaporthe ampelina [7] was Active.
Turning to `CC(C)=CCC/C(C)=C/Cc1c(O)cc(/C=C/c2ccc(O)cc2O)cc1O` [CHLOROPHORIN], the outcome in the data set on Phomopsis obscurans [6], with Botrytis cinerea [2], in the data set with Diaporthe ampelina [8] and in the data set with Botrytis cinerea [5] was Active. The same compound displayed a logP in data set [1] of 3.29.
Regarding `COc1cc(O)cc(/C=C/c2ccccc2)c1` [PINOSYLVIN METHYL ETHER], the result in the data set on Phomopsis obscurans [6] and with Diaporthe ampelina [8] was Active. Besides, the logP in data set [1] (read-out: logP) worked out at 3.21.
`Oc1cc(O)cc(/C=C/c2ccccc2)c1` [PINOSYLVIN]: the outcome with Phomopsis obscurans [6], with Diaporthe ampelina [8] and with Botrytis cinerea [5] was inactive. Moreover, the logP in data set [1] (read-out: logP) stood at 2.25. Also, the result with Botrytis cinerea [2] was Active.
For `COc1cc(/C=C/c2ccc(O)cc2)cc(OC)c1` [PTEROSTILBENE], the outcome with Phomopsis obscurans [6], in the data set with Botrytis cinerea [2] and in the data set on Botrytis cinerea [5] was Active. For the same compound, in [1] (read-out: logP), the logP stood at 3.15.
Take `Oc1ccc(/C=C/c2cc(O)cc(O)c2)cc1` [RESVERATROL]: the result in the data set on Phomopsis obscurans [6], in the data set on Diaporthe ampelina [8] and with Botrytis cinerea [5] was inactive. Further, the logP in [1] (read-out: logP) is 1.35. Besides, the outcome with Botrytis cinerea [2] was Active.
`COc1ccc(/C=C/c2cc(O)cc(O[C@@H]3O[C@H](CO)[C@@H](O)[C@H](O)[C@H]3O)c2)cc1O` [RHAPONTIN]: the result in the data set with Phomopsis obscurans [6] and in the data set with Botrytis cinerea [5] was Active. For the same compound, the logP in [1] is reported as 0.74.
For `COc1ccc(/C=C/c2cc(OC)cc(OC)c2)cc1` [TRISMETHOXYRESVERATROL], the outcome with Phomopsis obscurans [6] was Active. Moreover, in data set [1] (read-out: logP), the logP was determined as 4.07.

Values taken from ChEMBL document CHEMBL3045061, “Biological activity of peanut (Arachis hypogaea) phytoalexins and selected natural and synthetic Stilbenoids” (J Agric Food Chem, 2011).
